Source: ChEMBL document CHEMBL4138161, “Discovery of simplified sampangine derivatives as novel fungal biofilm inhibitors” (Eur J Med Chem, 2018)
≈ marks a conversion by molar mass, not a printed value. Calls of active or inactive are those of the source. No cut-off for these calls is given here.

Tests used:
[1] = tested on: Candida albicans; test: Antibiofilm activity against Candida albicans SC5314 cultured in RPMI 1640 media assessed inhibition of yeast-to-hypha morphological transition after 3 hrs; format: functional, organism-based
How it was run: (§1)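 Hyphal induction in Lee's (pH 6.8), Spider, SLAD or RPMI 1640 medium with compound; morphology assessed by microscopy.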

[2] = tested on: Staphylococcus aureus; test: Antibacterial activity against Staphylococcus aureus Mu50 after 24 hrs; format: functional; details: Mu50, 24 h
[3] = tested on: Nakaseomyces glabratus; test: Antifungal activity against Candida glabrata 537 after 24 hrs by spectrophotometric analysis; format: functional; details: Nakaseomyces glabratus, 537, 24 h
How it was run: (§2)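 Broth microdilution in RPMI 1640, inoculum 5×10^3 CFU/mL, compounds from 6.4 mg/mL DMSO stocks, 35 ℃ for 24 h. Growth read as OD600; MIC80 taken as lowest concentration giving 80% growth inhibition. Triplicate.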

[4] = tested on: Candida albicans; test: Antifungal activity against fluconazole-resistant Candida albicans clinical isolate 1010 after 24 hrs by spectrophotometric analysis; format: functional; details: isolate 1010, 24 h
How it was run: (§3)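 Broth microdilution (MIC80) against fluconazole-resistant clinical C. albicans isolates from a Shanghai hospital. Strains were grown in YPD at 30 ℃. Compounds came from 6.4 mg/mL DMSO stocks and were tested over a concentration series on 5×10^3 CFU/mL inoculum in RPMI 1640 at 35 ℃ for 24 h. OD600 was read; MIC80 is the lowest concentration giving 80% growth inhibition. Done in triplicate.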

[5] = tested on: Candida albicans; test: Antibiofilm activity against Candida albicans SC5314 cultured in Spider media assessed inhibition of yeast-to-hypha morphological transition after 3 hrs; format: functional, organism-based; how it was run: as §1
[6] = tested on: Candida albicans; test: Antifungal activity against fluconazole-resistant Candida albicans clinical isolate 032 after 24 hrs by spectrophotometric analysis; format: functional; details: isolate 032, 24 h; how it was run: as §3
[7] = tested on: Candida albicans; test: Antibiofilm activity against Candida albicans SC5314 assessed down regulation of RAS1 gene at 0.4 ug/ml after 1 hr by qRT-PCR analysis; format: functional, organism-based
How it was run: (§4)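 Biofilm grown in dishes with 0.4 µg/mL compound or DMSO control for 1 h; total RNA isolated and transcripts quantified by real-time RT-PCR. Normalized to 18S rRNA, expressed as fold change vs untreated SC5314. Mean ± SD of three independent experiments.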

[8] = tested on: Candida albicans; test: Antibiofilm activity against Candida albicans SC5314 assessed down regulation of HGC1 gene at 0.4 ug/ml after 1 hr by qRT-PCR analysis; format: functional, organism-based; how it was run: as §4
[9] = tested on: Candida albicans; test: Antibiofilm activity against Candida albicans SC5314 assessed down regulation of UME6 gene at 0.4 ug/ml after 1 hr by qRT-PCR analysis; format: functional, organism-based; how it was run: as §4
[10] = tested on: Candida albicans; test: Antibiofilm activity against Candida albicans SC5314 cultured in SLAD media assessed inhibition of yeast-to-hypha morphological transition after 3 hrs; format: functional, organism-based; how it was run: as §1
[11] = tested on: Nannizzia gypsea; test: Antifungal activity against Microsporum gypseum Cmccfmza after 24 hrs by spectrophotometric analysis; format: functional; how it was run: as §2
[12] = tested on: CAPAN-1; test: Cytotoxicity against human Capan1 cells assessed as cell growth inhibition after 48 hrs by CCK8 assay; format: cell-based; details: CAPAN-1, 48 h
[13] = tested on: Candida albicans; test: Antibiofilm activity against Candida albicans SC5314 assessed down regulation of EFG1 gene at 0.4 ug/ml after 1 hr by qRT-PCR analysis; format: functional, organism-based; how it was run: as §4
[14] = tested on: Candida albicans; test: Antibiofilm activity against Candida albicans SC5314 assessed down regulation of CPH1 gene at 0.4 ug/ml after 1 hr by qRT-PCR analysis; format: functional, organism-based; how it was run: as §4
[15] = tested on: Candida albicans; test: Antibiofilm activity against Candida albicans SC5314 assessed as disruption of biofilm formation at 0.8 ug/ml after 24 hrs by scanning electron microscopic analysis; format: functional, organism-based
How it was run: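 Biofilm SEM: cells adhered to poly-L-lysine-coated glass disks, 90 min static at 37°C; non-adherent cells removed, then grown in fresh RPMI 1640 with compound at 37°C for 24 h. Fixed in 2% glutaraldehyde in 0.15 M sodium cacodylate (pH 7.2) for 2 h, graded ethanol dehydration, dried 1 h, gold-coated and imaged by SEM.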

[16] = tested on: Candida albicans; test: Antibiofilm activity against Candida albicans SC5314 cultured in Lee media assessed inhibition of yeast-to-hypha morphological transition after 3 hrs; format: functional, organism-based; how it was run: as §1
[17] = tested on: Candida albicans; test: Antibiofilm activity against Candida albicans SC5314 assessed down regulation of CEK1 gene at 0.4 ug/ml after 1 hr by qRT-PCR analysis; format: functional, organism-based; how it was run: as §4
[18] = tested on: Candida albicans; test: Antibiofilm activity against Candida albicans SC5314 assessed inhibition of cellular surface hydrophobicity at 0.2 to 1.6 ug/ml incubated for 24 hrs; format: functional, organism-based
How it was run: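 Biofilms treated with compound for 24 h were detached and resuspended in PBS to OD600 1.0. Suspension was vortexed with octane (4:1 by volume) for 3 min, then left 3 min at room temperature to separate. Aqueous-phase OD600 was compared with a no-octane control as (control − overlay)/control × 100%. Three replicates per group across three independent experiments.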

[19] = tested on: Candida albicans; test: Antifungal activity against fluconazole-resistant Candida albicans isolate Chang7 clinical isolate after 24 hrs by spectrophotometric analysis; format: functional; details: isolate Chang7, 24 h; how it was run: as §3
[20] = tested on: Candida albicans; test: Antibiofilm activity against Candida albicans SC5314 assessed inhibition of yeast-to-hypha morphological transition at 0.25 ug/ml after 3 hrs; format: functional, organism-based
How it was run: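 Cells were induced to form hyphae in YPD with 10% (vol/vol) fetal bovine serum at 37°C for 3 h with compound. Cell morphology was then photographed. Strains were routinely grown beforehand in YPD at 30°C with shaking.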

[21] = tested on: Candida albicans; test: Antibiofilm activity against Candida albicans SC5314 assessed down regulation of EAP1 gene at 0.4 ug/ml after 1 hr by qRT-PCR analysis; format: functional, organism-based; how it was run: as §4
[22] = tested on: Candida albicans; test: Antifungal activity against Candida albicans SC5314 after 24 hrs by spectrophotometric analysis; format: functional; details: SC5314, 24 h; how it was run: as §2
[23] = tested on: Candida albicans; test: Antifungal activity against fluconazole-resistant Candida albicans clinical isolate 103 after 24 hrs by spectrophotometric analysis; format: functional; details: isolate 103, 24 h; how it was run: as §3
[24] = tested on: Candida albicans; test: Antifungal activity against Candida albicans SC5314 after 48 hrs by spectrophotometric analysis; format: functional; details: SC5314, 48 h
[25] = tested on: Cryptococcus neoformans; test: Antifungal activity against Cryptococcus neoformans 32609 after 24 hrs by spectrophotometric analysis; format: functional; details: Cryptococcus neoformans, 32609, 24 h; how it was run: as §2
[26] = tested on: Candida albicans; test: Antibiofilm activity against Candida albicans SC5314 assessed down regulation of CYR1 gene at 0.4 ug/ml after 1 hr by qRT-PCR analysis; format: functional, organism-based; how it was run: as §4
[27] = tested on: Candida albicans; test: Antibiofilm activity against Candida albicans SC5314 assessed down regulation of ECE1 gene at 0.4 ug/ml after 1 hr by qRT-PCR analysis; format: functional, organism-based; how it was run: as §4
[28] = tested on: Candida albicans; test: Antibiofilm activity against Candida albicans SC5314 assessed inhibition of yeast-to-hypha morphological transition at 0.5 ug/ml after 3 hrs; format: functional, organism-based
How it was run: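 Yeast-to-hypha transition in YPD with 10% (v/v) FBS across compound concentrations; cell morphology photographed after 3 h at 37°C.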

[29] = tested on: Candida albicans; test: Fungicidal activity against Candida albicans SC5314 assessed as reduction in colony forming units at 0.8 ug/ml after 48 hrs by time-kill assay; format: functional, organism-based
How it was run: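 Time-kill: overnight cells PBS-washed, resuspended in RPMI 1640 at 1×10^6 cells/mL with compound, shaken at 200 rpm at 30 ℃. At set time points, dilutions plated on YPD agar and colonies counted after 48 h at 30 ℃. Three independent runs.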

[30] = tested on: Aspergillus fumigatus; test: Antifungal activity against Aspergillus fumigatus 07544 after 24 hrs by spectrophotometric analysis; format: functional; details: Aspergillus fumigatus, 07544, 24 h; how it was run: as §2

SMILES | Activity [1] | MIC80 [2] [µg/mL] | MIC80 [3] [µg/mL] | MIC80 [4] [µg/mL] | Activity [5] | MIC80 [6] [µg/mL] | Activity [7] | Activity [8] | Activity [9] | Activity [10] | MIC80 [11] [µg/mL] | IC50 [12] [µM] | Activity [13] | Activity [14] | Activity [15] | Activity [16] | Activity [17] | Activity [18] | MIC80 [19] [µg/mL] | Activity [20] | further results
CCCc1ccnc2c1C(=O)c1sc([N+](=O)[O-])cc1C2=O | Dose-dependent effect | > 128 | 2 (≈ 6.62 µM) | 0.5 (≈ 1.65 µM) | Dose-dependent effect | 1 (≈ 3.31 µM) | Active | Active | Active | Dose-dependent effect | 2 (≈ 6.62 µM) | > 100 | Active | Active | Active | Dose-dependent effect | Active | Active | 1 (≈ 3.31 µM) | Active | Activity [21]: Active; MIC80 [22]: 0.5 µg/mL (≈ 1.65 µM); MIC80 [23]: 0.5 µg/mL (≈ 1.65 µM); MIC80 [24]: 0.5 µg/mL (≈ 1.65 µM); MIC80 [25]: 1 µg/mL (≈ 3.31 µM); Activity [26]: Active; Activity [27]: Active; Activity [28]: Active; Activity [29]: Active; MIC80 [30]: 4 µg/mL (≈ 13.2 µM)
CCc1ccnc2c1C(=O)c1sc([N+](=O)[O-])cc1C2=O | Dose-dependent effect | > 128 | 2 (≈ 6.94 µM) | 0.25 (≈ 0.867 µM) | Dose-dependent effect | 0.5 (≈ 1.73 µM) | Active | Active | Active | Dose-dependent effect | 2 (≈ 6.94 µM) | > 100 | Active | Active | Active | Dose-dependent effect | Active | Active | 0.25 (≈ 0.867 µM) | Active | Activity [21]: Active; MIC80 [22]: 0.5 µg/mL (≈ 1.73 µM); MIC80 [23]: 0.25 µg/mL (≈ 0.867 µM); MIC80 [24]: 0.25 µg/mL (≈ 0.867 µM); MIC80 [25]: 1 µg/mL (≈ 3.47 µM); Activity [26]: Active; Activity [27]: Active; Activity [28]: Active; Activity [29]: Active; MIC80 [30]: 4 µg/mL (≈ 13.9 µM)
